From ChEMBL document CHEMBL1129565, “Selective inhibitors of monoamine oxidase. 3. Structure-activity relationship of tricyclics bearing imidazoline, oxadiazole, or tetrazole groups” (J Med Chem, 1996)

Assays:
[1] = target: T1, Amine oxidase [flavin-containing] B (Rattus norvegicus, UniProt P19643); assay: Inhibitory activity against rat brain mitochondrial Monoamine oxidase B at 1 uM
T1 sequence (P19643 whole entry): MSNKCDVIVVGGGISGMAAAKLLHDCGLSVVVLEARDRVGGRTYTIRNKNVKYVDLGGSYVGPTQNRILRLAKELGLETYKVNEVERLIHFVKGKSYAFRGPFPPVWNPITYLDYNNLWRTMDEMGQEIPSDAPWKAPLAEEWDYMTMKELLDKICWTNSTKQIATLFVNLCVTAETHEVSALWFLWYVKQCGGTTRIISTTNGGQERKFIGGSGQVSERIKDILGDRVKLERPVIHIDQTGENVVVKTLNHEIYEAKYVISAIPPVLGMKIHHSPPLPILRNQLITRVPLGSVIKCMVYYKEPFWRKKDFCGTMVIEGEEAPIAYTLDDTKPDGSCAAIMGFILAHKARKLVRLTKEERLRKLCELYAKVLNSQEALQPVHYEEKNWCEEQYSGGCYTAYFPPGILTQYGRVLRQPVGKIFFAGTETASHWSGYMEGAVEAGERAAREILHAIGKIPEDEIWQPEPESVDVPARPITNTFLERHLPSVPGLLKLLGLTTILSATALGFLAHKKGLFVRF
In short: (§1)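 Rat brain mitochondrial MAO extract preincubated with inhibitor 15 min at 37 °C in 50 mM potassium phosphate pH 7.4. [14C]phenethylamine added at 10 μM final, then 20 min incubation. Pargyline 2 mM blanks. Stopped with HCl, products extracted into ethyl acetate/toluene and counted radiometrically. Triplicates; IC50 from mean % inhibition vs log concentration.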

[2] = target: T2, Amine oxidase [flavin-containing] A (Rattus norvegicus, UniProt P21396); assay: Inhibitory concentration against rat brain mitochondrial Monoamine oxidase A at 1 uM
T2 sequence (P21396 whole entry): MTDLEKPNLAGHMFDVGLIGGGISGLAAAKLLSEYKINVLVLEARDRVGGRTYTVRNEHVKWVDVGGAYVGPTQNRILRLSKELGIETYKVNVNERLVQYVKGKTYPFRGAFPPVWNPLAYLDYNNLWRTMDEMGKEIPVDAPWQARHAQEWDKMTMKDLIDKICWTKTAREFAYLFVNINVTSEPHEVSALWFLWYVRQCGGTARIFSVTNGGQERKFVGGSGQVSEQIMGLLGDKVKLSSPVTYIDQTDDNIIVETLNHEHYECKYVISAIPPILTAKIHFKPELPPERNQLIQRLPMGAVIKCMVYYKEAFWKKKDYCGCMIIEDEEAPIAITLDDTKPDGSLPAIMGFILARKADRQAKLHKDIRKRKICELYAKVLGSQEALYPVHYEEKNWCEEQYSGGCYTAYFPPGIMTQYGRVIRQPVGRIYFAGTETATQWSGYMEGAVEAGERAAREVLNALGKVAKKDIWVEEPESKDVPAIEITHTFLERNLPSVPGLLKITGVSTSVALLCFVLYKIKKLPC
In short: as §1, with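 “[3H]serotonin” for “[14C]phenethylamine”, “0.2” for “10”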

[3] = target: T2, Amine oxidase [flavin-containing] A; assay: Inhibitory concentration against rat brain mitochondrial monoamine oxidase A
In short: as §1, with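 “[3H]serotonin” for “[14C]phenethylamine”, “0.2” for “10”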

[4] = target: T1, Amine oxidase [flavin-containing] B; assay: Inhibitory activity against rat brain mitochondrial Monoamine oxidase B; in short: as §1
[5] = target: T2, Amine oxidase [flavin-containing] A; assay: Inhibition of the enzyme Monoamine oxidase A which was not completely reverserved after 24 hr of dialysis
In short: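 Reversibility: MAO extract preincubated with or without inhibitor 15 min at 37 °C, in duplicate, then dialysed 24 h at 4 °C with shaking against 0.1 M potassium phosphate pH 7.4, 5% sucrose, 1 mM dithiothreitol, buffer changed ca. 3 and 19 h. Undialysed portions held at 4 °C; both assayed together for MAO activity.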

[6] = target: T1, Amine oxidase [flavin-containing] B; assay: Inhibitory activity against rat brain mitochondrial Monoamine oxidase B at < 1 uM; in short: as §1
[7] = target: T2, Amine oxidase [flavin-containing] A; assay: Inhibitory concentration against rat brain mitochondrial Monoamine oxidase A at <1 uM
In short: as §1, with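 “[3H]serotonin” for “[14C]phenethylamine”, “0.2” for “10”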

[8] = target: T2, Amine oxidase [flavin-containing] A; assay: Inhibitory concentration against rat brain mitochondrial Monoamine oxidase A at 0.1 uM
In short: as §1, with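 “[3H]serotonin” for “[14C]phenethylamine”, “0.2” for “10”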

[9] = target: T1, Amine oxidase [flavin-containing] B; assay: Inhibitory activity against rat brain mitochondrial Monoamine oxidase B at 0.1 uM; in short: as §1
[10] = target: T2, Amine oxidase [flavin-containing] A; assay: Inhibition of the enzyme Monoamine oxidase A which was not completely reverserved after 24 hr of dialysis after po administration to rat (brain); type: organism-based; details: in vivo
[11] = target: T1, Amine oxidase [flavin-containing] B; assay: Inhibitory activity against rat brain mitochondrial Monoamine oxidase B;NS=not significant at 0.1 uM; in short: as §1

## Cc1nc(-c2ccc3c(c2)S(=O)(=O)c2ccccc2O3)no1
[1]
  inhibition at 1 µM: 17%
[2]
  inhibition at 1 µM: 98%

## Cc1ccc2c(c1)S(=O)(=O)c1cc(C3=NCCN3)ccc1C2=O
[1]
  inhibition at 1 µM: 5%
[2]
  inhibition at 1 µM: 53%

## c1ccc2c(c1)Oc1ccc(C3=NCCN3)cc1S2
[3]
  IC50: 100 nM
[4]
  IC50: 10 µM
[5]
  Reversible: 46%

## CCn1nnc(-c2ccc3c(=O)c4cc(O)ccc4oc3c2)n1
[3]
  IC50: 2000 nM
[4]
  IC50: 0.1 µM

## O=S1(=O)c2ccccc2-c2cc(C3=NCCN3)ccc21
[1]
  inhibition at 1 µM: 16%
[2]
  inhibition at 1 µM: 41%

## CCc1nnc(-c2ccc3c(c2)S(=O)(=O)c2ccccc2C3=O)o1
[3]
  IC50: 500 nM
[1]
  inhibition at 1 µM: 23%

## Cn1nnc(-c2ccc3c(c2)S(=O)(=O)c2ccccc2C3=O)n1
[3]
  IC50: 10 nM
[5]
  Reversible: 100%
[1]
  inhibition at 1 µM: 10%

## CC(=O)N1CCN=C1c1ccc2c(c1)S(=O)(=O)c1ccc(F)cc1C2=O
[6]
  Inhibition: -11%
[7]
  Inhibition: 4%

## O=C1c2ccc(C3=NCCN3)cc2S(=O)(=O)c2cc(C(F)(F)F)ccc21
[1]
  inhibition at 1 µM: 10%
[2]
  inhibition at 1 µM: 12%

## O=C1c2cc(N3CCOCC3)ccc2S(=O)(=O)c2cc(C3=NCCN3)ccc21
[3]
  IC50: 10 nM
[1]
  inhibition at 1 µM: 4%

## CCCOc1ccc2c(c1)C(=O)c1ccc(C3=NCCN3C(C)=O)cc1S2(=O)=O
[8]
  inhibition at 0.1 µM: 16%
[9]
  inhibition at 0.1 µM: 20%

## CCn1nnc(-c2ccc3c(c2)S(=O)(=O)c2ccccc2C3=O)n1
[1]
  inhibition at 1 µM: 45%
[2]
  inhibition at 1 µM: 36%

## O=S1(=O)c2ccccc2C(O)c2ccc(C3=NCCN3)cc21 (stereo not given)
[1]
  inhibition at 1 µM: 10%
[2]
  inhibition at 1 µM: 20%

## CC(C)c1ccc2sc3cc(-c4nn[nH]n4)ccc3c(=O)c2c1
[1]
  inhibition at 1 µM: 5%
[2]
  inhibition at 1 µM: 24%

## CCOc1ccc2oc3cc(-c4nnn(CC)n4)ccc3c(=O)c2c1
[6]
  Inhibition: 32%
[7]
  Inhibition: 6%

## O=C1c2ccccc2S(=O)(=O)c2cc(C3=NCCCN3)ccc21
[1]
  inhibition at 1 µM: 5%
[2]
  inhibition at 1 µM: 37%

## Cc1ccc(C)c2c1[nH]c1ccc(C3=NCCN3)cc12
[1]
  inhibition at 1 µM: 10%
[2]
  inhibition at 1 µM: 62%

## O=c1c2ccccc2sc2cc(C3=NCCN3)ccc12
[3]
  IC50: 1000 nM
[1]
  inhibition at 1 µM: 14%

## CC(C)c1ccc2c(c1)C(=O)c1ccc(C3=NCCN3)cc1S2(=O)=O
[3]
  IC50: 50 nM
[5]
  Reversible: 40%
[9]
  inhibition at 0.1 µM: 0%

## NCCNc1ccc2c(c1)C(=O)c1ccc(C3=NCCN3)cc1S2(=O)=O
[3]
  IC50: 300 nM
[10]
  Reversible: 20%
[1]
  inhibition at 1 µM: 11%

## c1cc2c3c([nH]c2cc1C1=NCCN1)CCCC3
[1]
  inhibition at 1 µM: 9%
[2]
  inhibition at 1 µM: 20%

## CCN(C)c1ccc2c(c1)C(=O)c1ccc(C3=NCCN3)cc1S2(=O)=O
[3]
  IC50: 40 nM
[11]
  IC50: Not Active
[10]
  Reversible: 20%

## Cn1nnnc1-c1ccc2c(c1)S(=O)(=O)c1ccccc1C2=O
[8]
  inhibition at 0.1 µM: 53%
[9]
  inhibition at 0.1 µM: 1%

## C=CCNc1ccc2c(c1)C(=O)c1ccc(C3=NCCN3)cc1S2(=O)=O
[3]
  IC50: 9 nM
[5]
  Reversible: 5%
[1]
  inhibition at 1 µM: 12%

## O=S1(=O)c2ccccc2Nc2cc(C3=NCCN3)ccc21
[1]
  inhibition at 1 µM: 12%
[2]
  inhibition at 1 µM: 23%

## CNc1ccc2c(c1)C(=O)c1ccc(C3=NCCN3)cc1S2(=O)=O
[3]
  IC50: 23 nM
[5]
  Reversible: 8%

## Cn1nnc(-c2ccc3c(=O)c4cc(OCCO)ccc4oc3c2)n1
[6]
  Inhibition: 21%
[2]
  inhibition at 1 µM: 64%
